In ChEMBL document CHEMBL2375324 (Bioorg Med Chem, 2013):

The compounds below were run on K562 (assay: Antiproliferative activity against human K562 cells after 48 hrs by MTT assay). Details: K562, 48 h.
Format: functional, cell-based
In short: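 Exponentially growing K562 cells were seeded at 1 × 10⁴ cells/well and preincubated 24 h at 37 °C. They were then exposed to the compounds at various concentrations for 48 h. MTT (5 mg/mL solution) was added for 4 h at 37 °C, the supernatant was removed, and formazan was dissolved in DMSO. Absorbance was read at 490 nm, and IC₅₀ is reported in µM.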

Row | Structure (SMILES) | IC50
1 | COc1ccc(C(=O)Nc2cc(C(F)(F)F)cc(C(F)(F)F)c2)cc1Nc1nccc(-c2cccnc2)n1 | 4840 nM
2 | COc1ccc(C(=O)Nc2cc(Br)cc(C(F)(F)F)c2)cc1Nc1nccc(-c2cccnc2)n1 | 215000 nM
3 | COc1ccc(C(=O)Nc2cccc(Cl)c2)cc1Nc1nccc(-c2cccnc2)n1 | 237000 nM
4 | COc1ccc(C(=O)Nc2cccc(C(C)=O)c2)cc1Nc1nccc(-c2cccnc2)n1 | 237000 nM
5 | Cc1cn(-c2cc(NC(=O)c3ccc(C)c(Nc4nccc(-c5cccnc5)n4)c3)cc(C(F)(F)F)c2)cn1 [NILOTINIB] | 89100 nM

Further lines, results first:

Row | IC50 | Structure (SMILES)
6 | 93100 nM | COc1cccc(NC(=O)c2ccc(OC)c(Nc3nccc(-c4cccnc4)n3)c2)c1
7 | 94500 nM | COc1ccc(C(=O)Nc2ccncc2)cc1Nc1nccc(-c2cccnc2)n1
8 | 38500 nM | COc1ccc(C(=O)Nc2ccc(OCCCN(C)C)cc2)cc1Nc1nccc(-c2cccnc2)n1
9 | 38600 nM | COc1ccc(C(=O)Nc2ccc(OCCN3CCCC3)cc2)cc1Nc1nccc(-c2cccnc2)n1
10 | 5150 nM | COc1ccc(C(=O)Nc2ccc(OCCN3CCCCC3)cc2)cc1Nc1nccc(-c2cccnc2)n1

What follows are compounds tested against Bcr/Abl fusion protein (Homo sapiens, UniProt P00519) (assay: Inhibition of Bcr-Abl kinase (unknown origin) after 30 mins by HTRF assay). Details: not given.
Chain of Bcr/Abl fusion protein (P00519 whole entry, the tested form may be a part): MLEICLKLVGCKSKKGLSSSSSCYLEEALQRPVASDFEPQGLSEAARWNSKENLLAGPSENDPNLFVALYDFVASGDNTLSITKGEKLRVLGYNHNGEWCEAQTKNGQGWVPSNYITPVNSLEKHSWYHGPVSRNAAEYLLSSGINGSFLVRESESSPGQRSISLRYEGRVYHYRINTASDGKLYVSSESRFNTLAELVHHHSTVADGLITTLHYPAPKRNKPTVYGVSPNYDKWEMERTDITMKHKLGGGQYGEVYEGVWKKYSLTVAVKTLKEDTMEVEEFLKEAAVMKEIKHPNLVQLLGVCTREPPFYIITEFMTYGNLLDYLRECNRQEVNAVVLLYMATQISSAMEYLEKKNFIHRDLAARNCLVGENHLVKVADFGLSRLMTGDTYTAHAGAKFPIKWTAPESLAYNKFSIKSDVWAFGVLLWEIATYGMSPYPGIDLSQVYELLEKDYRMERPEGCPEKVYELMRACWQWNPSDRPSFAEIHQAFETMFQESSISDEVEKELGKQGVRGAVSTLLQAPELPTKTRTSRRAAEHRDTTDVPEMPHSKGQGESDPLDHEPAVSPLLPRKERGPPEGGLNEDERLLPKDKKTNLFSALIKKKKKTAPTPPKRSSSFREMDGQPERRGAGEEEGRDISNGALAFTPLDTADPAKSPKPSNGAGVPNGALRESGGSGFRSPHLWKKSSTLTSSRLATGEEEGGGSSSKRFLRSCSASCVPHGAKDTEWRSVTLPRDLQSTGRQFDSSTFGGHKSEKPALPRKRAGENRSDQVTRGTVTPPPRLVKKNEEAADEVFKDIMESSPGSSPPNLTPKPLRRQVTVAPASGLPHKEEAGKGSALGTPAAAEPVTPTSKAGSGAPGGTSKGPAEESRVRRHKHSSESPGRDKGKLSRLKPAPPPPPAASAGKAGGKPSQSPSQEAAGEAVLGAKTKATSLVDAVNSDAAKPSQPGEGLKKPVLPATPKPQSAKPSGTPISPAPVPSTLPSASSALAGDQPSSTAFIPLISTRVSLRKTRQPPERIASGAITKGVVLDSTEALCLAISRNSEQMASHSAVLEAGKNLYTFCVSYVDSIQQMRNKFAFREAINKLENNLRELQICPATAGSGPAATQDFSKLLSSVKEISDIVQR
Chain of Bcr/Abl fusion protein (P11274 whole entry, further chain, the tested form may be a part): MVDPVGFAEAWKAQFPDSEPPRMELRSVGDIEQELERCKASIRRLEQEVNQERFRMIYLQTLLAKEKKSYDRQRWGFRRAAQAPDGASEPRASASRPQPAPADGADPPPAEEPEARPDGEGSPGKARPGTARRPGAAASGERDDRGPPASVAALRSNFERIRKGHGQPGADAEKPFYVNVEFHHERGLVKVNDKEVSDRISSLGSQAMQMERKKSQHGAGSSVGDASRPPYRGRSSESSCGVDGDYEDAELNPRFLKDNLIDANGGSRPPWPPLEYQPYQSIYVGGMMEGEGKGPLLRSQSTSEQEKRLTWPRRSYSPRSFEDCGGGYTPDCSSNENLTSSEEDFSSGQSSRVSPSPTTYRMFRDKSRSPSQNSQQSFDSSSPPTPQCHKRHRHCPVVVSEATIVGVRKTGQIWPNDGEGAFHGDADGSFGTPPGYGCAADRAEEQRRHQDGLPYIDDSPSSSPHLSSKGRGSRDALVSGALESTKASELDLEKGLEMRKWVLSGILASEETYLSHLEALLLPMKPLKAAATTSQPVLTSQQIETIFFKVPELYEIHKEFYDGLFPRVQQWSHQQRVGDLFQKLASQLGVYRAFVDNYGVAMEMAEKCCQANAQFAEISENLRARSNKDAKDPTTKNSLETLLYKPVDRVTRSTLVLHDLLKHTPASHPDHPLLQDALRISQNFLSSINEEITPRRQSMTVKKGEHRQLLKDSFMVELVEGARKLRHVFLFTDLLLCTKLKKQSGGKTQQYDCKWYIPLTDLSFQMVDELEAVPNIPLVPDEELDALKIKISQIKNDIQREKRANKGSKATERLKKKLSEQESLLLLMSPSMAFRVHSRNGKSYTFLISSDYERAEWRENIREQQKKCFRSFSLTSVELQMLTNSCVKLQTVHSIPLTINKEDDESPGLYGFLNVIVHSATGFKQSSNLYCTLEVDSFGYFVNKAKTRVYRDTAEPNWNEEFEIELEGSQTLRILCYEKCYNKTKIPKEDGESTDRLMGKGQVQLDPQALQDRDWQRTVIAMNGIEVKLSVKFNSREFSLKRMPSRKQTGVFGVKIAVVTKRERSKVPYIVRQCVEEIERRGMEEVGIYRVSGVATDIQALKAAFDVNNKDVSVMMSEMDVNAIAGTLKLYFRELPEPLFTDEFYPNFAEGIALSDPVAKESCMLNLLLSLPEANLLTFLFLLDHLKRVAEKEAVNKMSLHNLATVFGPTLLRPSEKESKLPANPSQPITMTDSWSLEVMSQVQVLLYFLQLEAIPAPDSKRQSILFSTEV
Format: protein assay

Row | Structure (SMILES) | IC50
11 | COc1ccc(C(=O)Nc2ccc(F)c(Cl)c2)cc1Nc1nccc(-c2cccnc2)n1 | 4.73 nM
12 | COc1ccc(C(=O)Nc2cccc(C(F)(F)F)c2)cc1Nc1nccc(-c2cccnc2)n1 | 4130 nM
13 | COc1ccc(C(=O)Nc2cccc(F)c2)cc1Nc1nccc(-c2cccnc2)n1 | 3.21 nM
14 | COc1ccc(C(=O)Nc2cccc(Cl)c2)cc1Nc1nccc(-c2cccnc2)n1 | 34.8 nM
15 | COc1ccc(C(=O)Nc2ncccn2)cc1Nc1nccc(-c2cccnc2)n1 | 3.78 nM
16 | COc1ccc(C(=O)Nc2nccs2)cc1Nc1nccc(-c2cccnc2)n1 | 294 nM

Further lines, results first:

Row | IC50 | Structure (SMILES)
17 | 4.79 nM | COc1ccc(C(=O)Nc2ccc(Br)cc2)cc1Nc1nccc(-c2cccnc2)n1
18 | 2750 nM | COc1ccc(C(=O)Nc2ccncc2)cc1Nc1nccc(-c2cccnc2)n1
19 | 0.52 nM | COc1ccc(C(=O)Nc2ccc(OCCCN(C)C)cc2)cc1Nc1nccc(-c2cccnc2)n1
20 | 2.34 nM | COc1ccc(C(=O)Nc2ccc(OCCN(C)C)cc2)cc1Nc1nccc(-c2cccnc2)n1
21 | 1.48 nM | CCN(CC)CCOc1ccc(NC(=O)c2ccc(OC)c(Nc3nccc(-c4cccnc4)n3)c2)cc1
22 | 350 nM | COc1ccc(C(=O)Nc2ccc(OCCN3CCCC3)cc2)cc1Nc1nccc(-c2cccnc2)n1
23 | 1110 nM | COc1ccc(C(=O)Nc2ccc(OCCN3CCCCC3)cc2)cc1Nc1nccc(-c2cccnc2)n1
24 | 63.3 nM | COc1ccc(C(=O)Nc2ccc(OCCN3CCOCC3)cc2)cc1Nc1nccc(-c2cccnc2)n1
25 | 6.34 nM | COc1ccc(C(=O)Nc2ccc(OCCCN3CCOCC3)cc2)cc1Nc1nccc(-c2cccnc2)n1
